Screening data as filed in PubChem BioAssay.
T cruzi HTS – inhibitors of intracellular Trypanosoma cruzi; 22,000 compounds, 4.9% hits; AID 651903; intracellular Trypanosoma cruzi in host cells, plate reader; activity score (inhibition), % at 5.01 µM; in the data active means activity score above about 55%; inconclusive means no clear call, values can overlap the other calls;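 further: parasites and compound incubated about four days before reading; 0% = median of neutral control wells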
A1 apoptosis 2 – blocks A1, raising caspase activity. MEF A1-2A-BIM cells, caspase-Glo luminescence, 3 h; percent of clofoctol response, DMSO zero. caspase activation, % (no concentration beside the values). 24,000 tested, under 10 active; in the data active means caspase activation above about 5.9%; inconclusive means no clear call, values can overlap the other calls; inactive means below about 2.2%
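Material: mouse embryonic fibroblasts co-expressing A1 and BIM (A1-2A-BIM), primed for A1 dependence / Quantity: 2500 cells/well / Buffer or medium: RPMI-1640 growth medium with 10% FBS / Doses: 50 nL compound per well, pinned / Schedule: 3 h compound exposure at 37 °C / Signal: Caspase-Glo luminescence (DEVD substrate) / Measure: Caspase-3/7 activation, seen as rise in luminescence signal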
INS-1E ATP HTS – INS-1E beta cell protection from cytokine death | INS-1E cytokine-induced death, ATP luminescence, 48 h; normalised: neutral wells 0, positive control 100 | protection from cytokine-induced ATP loss, % at 10 µM | 20,000 compounds, 0.1% hits | AID 488910;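 active means mean replicate protection from cytokine-induced ATP loss at least 50% and at least 75% of replicates each reaching 50%; inconclusive means meets only one of the two criteria, mean or replicate share; inactive means fails both the mean and replicate share criteria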
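Assay system: INS-1E rat insulinoma cells. Amount: 8000 cells per well. Medium: phenol-red-free RPMI with 5% fetal bovine serum. Reagent: IL-1β, TNF-α and IFN-γ cytokine mix. Doses: one compound concentration, pin transfer. Schedule: 48 h co-treatment, 10 min post-lysis read. Detection: CellTiter-Glo luminescence measuring cellular ATP.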
* marks the source's active call; other numbers are inactive results; u = inconclusive; x = not tested or not shown. The full list was thinned out, with hits kept by preference.

SMILES	T cruzi HTS	A1 apoptosis 2	INS-1E ATP HTS
C[C@H](CO)N1C[C@H](C)[C@H](CN(C)S(=O)(=O)c2ccc(F)cc2)Oc2ncc(C#Cc3ccc(F)cc3)cc2C1=O	66*	-1	x
C[C@H]1CN([C@@H](C)CO)C(=O)Cc2cc(NS(=O)(=O)c3ccc(Cl)cc3)ccc2O[C@H]1CN(C)S(=O)(=O)c1ccc(Cl)cc1	-1	-1	-4
Cc1ccccc1/C=N/NC(=O)CCCCCCC(=O)Nc1ccccc1O	5	2	1
O=C(CCCCCC(=O)N/N=C/c1cccnc1Br)NO	x	0	x
COc1ccc(S(=O)(=O)Nc2ccc3c(c2)CC(=O)N([C@H](C)CO)C[C@@H](C)[C@H](CN(C)Cc2ccc(Cl)c(Cl)c2)O3)cc1	70*	x	-21
C[C@@H]1CN([C@@H](C)CO)C(=O)Cc2cc(NS(=O)(=O)c3ccc(Cl)cc3)ccc2O[C@@H]1CN(C)Cc1ccc(Cl)c(Cl)c1	61*	0	-17
CC(/C=C/C(=O)NO)=C\c1ccccc1OC[C@@H]1[C@H]2C[C@H]3c4[nH]c5ccccc5c4CCN3C[C@@H]2CC[C@@H]1O	x	2	x
O=C1C[C@@](C(=O)NCc2ccccc2)(c2ccc([N+](=O)[O-])cc2)[C@@H](c2ccc(CO)cc2)N1C1CCCCC1	x	0	x
C[C@@H]1CN([C@H](C)CO)C(=O)c2cccc(NC(=O)Nc3ccc(C(F)(F)F)cc3)c2O[C@@H]1CN(C)Cc1ccc(Cl)c(Cl)c1	85*	-1	-64
O=C(NO)c1cccc(C(=O)N/N=C/c2ccc(OCCO)cc2)c1	-11	x	3
NC(=O)COc1ccc(/C=N/NC(=O)CCCCCCC(=O)NO)cc1	x	0	x
C[C@H]1CN([C@@H](C)CO)C(=O)c2cccc(NC(=O)c3ccncc3)c2O[C@@H]1CN(C)Cc1ccc(C(=O)O)cc1	-14	0	17
C[C@H](CO)N1C[C@H](C)[C@@H](CN(C)Cc2ccncc2)Oc2ccc(NS(=O)(=O)c3cccs3)cc2C1=O	3	0	0
O=C(NO)c1ccc(C(=O)N/N=C/c2cccc(B(O)O)c2)cc1	9	-1	12
C[C@H]1CN([C@@H](C)CO)C(=O)Cc2cc(NC(=O)Nc3ccc(F)cc3)ccc2O[C@H]1CN(C)Cc1ccc(C(F)(F)F)cc1	46	x	-52
COc1ccc(CN(C)C[C@H]2Oc3ccc(NC(=O)Nc4ccc(C(F)(F)F)cc4)cc3CC(=O)N([C@@H](C)CO)C[C@H]2C)cc1	68*	1	-26
C[C@H]1CN([C@@H](C)CO)C(=O)c2cc(NC(=O)CCCN(C)C)ccc2O[C@H]1CN(C)C(=O)Nc1ccccc1	x	1	x
O=C(CCCCCC(=O)N/N=C/c1c[nH]c2ccccc12)NO	-1	x	91*
O=C1O[C@H](c2ccccc2)[C@H](c2ccccc2)N2[C@H]1[C@@H](C(=O)N1CCCCCCC1)[C@]1(C(=O)Nc3ccc(C#CC4=CCCCC4)cc31)[C@H]2c1ccc(OCCO)cc1	x	1	x
COc1ccc(S(=O)(=O)Nc2ccc3c(c2)CC(=O)N([C@H](C)CO)C[C@H](C)[C@H](CN(C)S(=O)(=O)c2ccc(Cl)cc2)O3)cc1	23	-1	4
NC(=O)[C@H]1[C@@H]2C(=O)O[C@@H](c3ccccc3)[C@@H](c3ccccc3)N2[C@@H](c2ccc(O)cc2)[C@]12C(=O)Nc1ccc(C#CC3=CCCCC3)cc12	x	0	x
C[C@@H]1CCCCO[C@@H](CN(C)CC2CCCCC2)[C@H](C)CN([C@@H](C)CO)C(=O)c2cc(NC(=O)Nc3cccc4ccccc34)ccc2O1	x	0	x
C[C@H](CO)N1C[C@H](C)[C@H](CN(C)Cc2cccc(C(F)(F)F)c2)Oc2ncc(C#Cc3ccccc3)cc2C1=O	84*	1	x
C[C@H]1CN([C@@H](C)CO)C(=O)c2cccc(NC(=O)NC3CCCCC3)c2O[C@H]1CN(C)Cc1ccc(Oc2ccccc2)cc1	27	1	-32
COc1ccc(S(=O)(=O)Nc2ccc3c(c2)CC(=O)N([C@@H](C)CO)C[C@H](C)[C@@H](CN(C)Cc2ccc(-c4ccccc4)cc2)O3)cc1	73*	x	-66
C[C@@H]1CN([C@H](C)CO)C(=O)c2cccc(NS(=O)(=O)c3cccs3)c2O[C@H]1CN(C)C(=O)Nc1ccc(F)cc1	-13	1	2
C[C@H]1CN([C@@H](C)CO)C(=O)Cc2cc(NC(=O)Nc3ccccc3)ccc2O[C@H]1CN(C)Cc1ccc(Oc2ccccc2)cc1	-4	x	-16
